# Legend:
# [1] = Metabolic stability in rat liver S9 fraction assessed as parent compound remaining at 20 uM after 30 mins in presence of NADPH by RP-HPLC analysis; type: ADME, subcellular; settings: read-out: Stability
# In short: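 Compounds (final 20 μM) incubated aerobically with rat liver S9 fraction with or without NADPH (final 1 mM); stopped after 30 min. Percent parent remaining measured by reversed-phase HPLC with UV or MS detection; means of independent duplicates.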
# [2] = Inhibition of porcine platelets cPLA2 alpha using 1-stearoyl-2-arachidonoyl-sn-glycero-3-phosphocholine as substrate incubated for 60 mins by RP-HPLC analysis; set-up: species or system Sus scrofa
# In short: (§1)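 Stopped with acetonitrile/methanol/0.1 M EDTA containing internal standard and NDGA; released arachidonic acid measured by RP-HPLC, UV 200 nm, after online SPE, with vs without compound. IC50s are means of at least two independent determinations.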
# [3] = target: T1, Fatty-acid amide hydrolase 1 (Rattus norvegicus, UniProt P97612); test: Inhibition of rat brain microsome FAAH using N-(2-hydroxyethyl)-4-pyren-1-ylbutanamide as substrate incubated for 60 mins by RP-HPLC analysis; type: microsomes
# T1 sequence (P97612 whole entry): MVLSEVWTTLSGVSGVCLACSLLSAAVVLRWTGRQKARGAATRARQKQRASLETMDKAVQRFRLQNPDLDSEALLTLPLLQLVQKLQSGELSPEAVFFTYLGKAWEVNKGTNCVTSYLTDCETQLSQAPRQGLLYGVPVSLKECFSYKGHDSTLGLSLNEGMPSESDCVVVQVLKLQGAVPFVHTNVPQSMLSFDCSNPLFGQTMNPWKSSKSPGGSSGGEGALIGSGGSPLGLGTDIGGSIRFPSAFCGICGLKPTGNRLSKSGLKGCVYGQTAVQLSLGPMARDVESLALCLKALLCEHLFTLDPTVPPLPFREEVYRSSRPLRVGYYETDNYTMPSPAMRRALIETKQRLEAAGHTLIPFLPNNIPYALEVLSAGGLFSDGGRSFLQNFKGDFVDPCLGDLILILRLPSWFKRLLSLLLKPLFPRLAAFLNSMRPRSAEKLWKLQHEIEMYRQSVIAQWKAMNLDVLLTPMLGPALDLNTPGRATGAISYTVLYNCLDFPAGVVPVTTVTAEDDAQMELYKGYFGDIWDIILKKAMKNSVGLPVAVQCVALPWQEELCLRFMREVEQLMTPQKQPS
# [4] = target: T2, Cytosolic phospholipase A2 (Homo sapiens, UniProt P47712); test: Inhibition of cPLA2 alpha (unknown origin)
# T2 sequence (P47712 whole entry): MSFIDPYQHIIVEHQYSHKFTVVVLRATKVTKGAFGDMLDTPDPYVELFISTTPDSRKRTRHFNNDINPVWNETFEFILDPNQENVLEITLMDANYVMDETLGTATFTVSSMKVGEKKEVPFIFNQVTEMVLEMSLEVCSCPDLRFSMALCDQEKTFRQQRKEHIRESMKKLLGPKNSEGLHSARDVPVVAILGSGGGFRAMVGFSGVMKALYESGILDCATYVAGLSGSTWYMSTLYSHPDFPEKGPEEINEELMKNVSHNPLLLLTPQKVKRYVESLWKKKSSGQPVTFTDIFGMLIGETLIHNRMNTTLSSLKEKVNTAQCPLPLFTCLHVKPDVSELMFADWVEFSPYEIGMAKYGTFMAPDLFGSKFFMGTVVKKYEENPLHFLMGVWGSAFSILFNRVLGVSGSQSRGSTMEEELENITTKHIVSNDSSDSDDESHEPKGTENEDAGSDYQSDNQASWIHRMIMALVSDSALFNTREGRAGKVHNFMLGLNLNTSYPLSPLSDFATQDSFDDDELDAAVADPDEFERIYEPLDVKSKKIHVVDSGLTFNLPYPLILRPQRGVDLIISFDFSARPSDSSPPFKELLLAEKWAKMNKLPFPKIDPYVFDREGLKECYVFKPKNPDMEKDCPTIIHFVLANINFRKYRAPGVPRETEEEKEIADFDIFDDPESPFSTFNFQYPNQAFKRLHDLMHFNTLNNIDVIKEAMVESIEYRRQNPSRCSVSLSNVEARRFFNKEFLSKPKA
# In short: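 Stopped with acetonitrile/methanol/0.1 M EDTA containing internal standard and NDGA. Released arachidonic acid quantified by reversed-phase HPLC, UV 200 nm, after online SPE; IC50 as mean of ≥2 independent determinations.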
# Platelet = test: Inhibition of porcine platelets cPLA2 alpha at 10 uM using 1-stearoyl-2-arachidonoyl-sn-glycero-3-phosphocholine as substrate incubated for 60 mins by RP-HPLC analysis relative to control; type: cell-based; settings: Sus scrofa; in short: as §1
# [5] = Aqueous solubility of the compound in PBS at pH 7.4 incubated for 20 hrs by RP-HPLC analysis; type: physicochemical; settings: buffer, pH 7.4, 20 h
# In short: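 Thermodynamic solubility: 1 mg test compound in 2 mL PBS (0.01 M, pH 7.4), bath-sonicated 10 min, shaken 20 h at room temperature, centrifuged; acetonitrile added to an aliquot of clear supernatant and dissolved compound quantified by reversed-phase HPLC with UV at 240 nm.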
# [6] = Lipophilicity, logP of compound by RP-HPLC analysis; type: physicochemical
# [7] = target: T3, Fatty-acid amide hydrolase 1 (Rattus norvegicus) (UniProt P97612); test: Inhibition of rat brain microsome FAAH at 10 uM using N-(2-hydroxyethyl)-4-pyren-1-ylbutanamide as substrate incubated for 60 mins by RP-HPLC analysis relative to control; type: microsomes
# T3 sequence (whole entry): T1 sequence (P97612 whole entry)
# In short: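 Rat brain microsomes incubated with N-(2-hydroxyethyl)-4-pyren-1-ylbutanamide (final 100 μM) in PBS containing 0.20% Triton X-100. Reaction stopped after 60 min with acetonitrile/methanol containing 6-pyren-1-ylhexanoic acid as internal standard; released 4-pyren-1-ylbutanoic acid quantified by reversed-phase HPLC with fluorescence detection, with vs without compound. IC50s are means of at least two independent determinations.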
Structure (SMILES),"remaining at 0.5 h, 20 µM [1] [%]",IC50 [2] [nM],IC50 [3] [nM],further results
CC(Oc1ccc(Oc2ccccc2)cc1)C(=O)Cn1nnc(CCC(=O)O)n1 (stereo not drawn),< 5,540,44,–
CCCCCCCCc1ccc(OCC(=O)Cn2ccc3cc(C(=O)O)ccc32)cc1,–,–,–,IC50 [4]: 24 nM
O=C(O)CCCc1nnnn1CC(=O)COc1ccc(Oc2ccccc2)cc1,36,3300,170,–
CCCCCCCCCCOc1ccc(OCC(=O)COc2ccc(C(=O)O)cc2)cc1,–,–,–,IC50 [4]: 7 nM
O=C(O)CCc1nnn(CC(=O)C2CCc3cc(-c4ccccc4)ccc3O2)n1 (stereo not drawn),< 5,> 10000,94,inhibition (Platelet): 34%
COc1ccc2c(c1)c(CC(=O)O)c(C)n2C(=O)c1ccc(Cl)cc1 [INDOMETHACIN],–,–,–,solubility [5]: 246 µg/mL
CCCCCCOc1ccc(OCC(=O)Cn2nnc(CCC(=O)O)n2)cc1,–,47,32,logP [6]: 3.7
O=C(O)CCc1nnnn1CC(=O)COc1ccc(Oc2ccccc2)cc1,52,3000,2100,–
O=C(O)CCc1nnn(CC(=O)COc2ccc(Oc3ccccc3)cc2)n1,< 5,170,54,logP [6]: 2.2
CC(C)CCCOc1ccc(OCC(=O)Cn2nnc(CCC(=O)O)n2)cc1,–,45,32,logP [6]: 3.6
CCCCCCOc1ccc(OC(C)C(=O)Cn2nnc(CCC(=O)O)n2)cc1 (stereo not drawn),–,190,34,–
CCCCCCOc1ccc(OCC(=O)C(C)n2nnc(CCC(=O)O)n2)cc1 (stereo not drawn),–,180,> 10000,inhibition [7]: 31%
CC(C)Cc1ccc(C(C)C(=O)O)cc1 (stereo not drawn) [IBUPROFEN],–,–,–,logP [6]: 3.2
CC(Oc1ccc(Oc2ccccc2)cc1)C(=O)Cn1cc(CCC(=O)O)nn1 (stereo not drawn),29,3100,170,–
CCCCCCOc1ccc(OCC(=O)C(C)n2nnc(CCCC(=O)O)n2)cc1 (stereo not drawn),–,250,750,–
CC(Oc1ccc(Oc2ccccc2)cc1)C(=O)Cn1nnc(CCCC(=O)O)n1 (stereo not drawn),< 5,730,43,–
O=C(O)CCCc1nnn(CC(=O)COc2ccc(Oc3ccccc3)cc2)n1,< 5,280,54,–
O=C(O)CCc1cn(CC(=O)COc2ccc(Oc3ccccc3)cc2)nn1,< 5,850,130,–
CCCCCCc1ccc(OCC(=O)Cn2nnc(CCC(=O)O)n2)cc1,–,36,23,logP [6]: 4.2
CC(Oc1ccc(Oc2ccccc2)cc1)C(=O)Cn1nnnc1CCC(=O)O (stereo not drawn),86,> 10000,880,inhibition (Platelet): 39%
CCCCCCCCc1ccc(OCC(=O)Cn2nnc(CCC(=O)O)n2)cc1,–,19,–,logP [6]: 5.5
CCCCCCOc1ccc(OC(C)C(=O)Cn2nnc(CCCC(=O)O)n2)cc1 (stereo not drawn),–,500,34,–
CC(Oc1ccc(Oc2ccccc2)cc1)C(=O)Cn1nnnc1CCCC(=O)O (stereo not drawn),71,4800,170,–
CCCCc1ccc(OCC(=O)Cn2nnc(CCC(=O)O)n2)cc1,–,260,27,logP [6]: 3

# Source: ChEMBL document CHEMBL5356941, “Synthesis, activity and metabolic stability of propan-2-one substituted tetrazolylalkanoic acids as dual inhibitors of cytosolic phospholipase A2α and fatty acid amide hydrolase” (RSC Med Chem, 2023)
